# Measurements taken from ChEMBL document CHEMBL4145521, “Regioselective synthesis of 3,4-diaryl-5-unsubstituted isoxazoles, analogues of natural cytostatic combretastatin A4” (Eur J Med Chem, 2018).
# Tests used:
# Paracentrotus lividus [1] = assay: Antimitotic activity against Paracentrotus lividus embryo assessed as embryo spinning after 15 mins to 20 hrs by light microscopy; type: functional
# Method in brief: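 Free-swimming blastulae from the same culture were used just after hatching (8–10 h post-fertilization). They were kept in filtered seawater at room temperature and exposed to 2-fold decreasing concentrations. Spinning at the well bottom instead of forward swimming was monitored from 15 min to 20 h under light microscopy. The effective threshold concentration was recorded from duplicates.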
# Paracentrotus lividus [2] = assay: Antimitotic activity against Paracentrotus lividus embryo assessed as cleavage arrest measured at 5.5 hrs post fertilization by light microscopy; type: functional
# Method in brief: (§1)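 Sea urchin eggs were fertilized with diluted sperm and cultured at room temperature in filtered seawater with paddle agitation (60 rpm), at up to 2000 embryos/mL. The effective threshold concentration causing cleavage alteration, death before hatching or full mitotic arrest was scored in duplicate.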
# Paracentrotus lividus [3] = assay: Antimitotic activity against Paracentrotus lividus embryo assessed as cleavage alteration measured at 2.5 hrs post fertilization by light microscopy; type: functional; method in brief: as §1
# Paracentrotus lividus [4] = assay: Toxicity in Paracentrotus lividus embryo assessed as embryo destruction at 2 to 4 uM by light microscopy; type: organism-based; conditions: in vivo
# Paracentrotus lividus [5] = assay: Toxicity in Paracentrotus lividus embryo assessed as embryo death at 2 to 4 uM by light microscopy; type: organism-based; conditions: in vivo
Structure (SMILES),EC (Paracentrotus lividus [1]) [µM],EC (Paracentrotus lividus [2]) [µM],EC (Paracentrotus lividus [3]) [µM],Activity (Paracentrotus lividus [4]),Activity (Paracentrotus lividus [5])
CCOC(=O)C1O[N+]([O-])=C(c2ccccc2)C1c1cc(OC)c2c(c1OC)OCO2 (centres undefined),>4,>4,>4,,
COc1ccc(-c2noc(C(=O)O)c2-c2ccc(Cl)cc2)cc1,>4,>4,>4,,
CCOC(=O)C1O[N+]([O-])=C(c2ccc(OC)cc2)C1c1cc(OC)c(OC)c(OC)c1 (centres undefined),>4,>4,>4,,
COc1ccc(-c2nocc2-c2cnn(C)c2)cc1,>4,>4,>4,,
COc1ccc(-c2noc(C(=O)O)c2-c2cc(OC)cc(OC)c2)cc1,>40,>40,20,,
COc1ccc(-c2noc(C(=O)O)c2-c2cc(OC)c(OC)c(OC)c2)cc1,>5,2,0.2,,
COc1ccc(-c2nocc2-c2cc(OC)cc(OC)c2)cc1,>10,2,0.2,,
COc1cc(-c2conc2-c2ccccc2)cc(OC)c1OC,>4,>4,4,,
COc1ccc(-c2nocc2-c2ccc(Cl)cc2)cc1,>4,>4,>4,,
COc1ccc(-c2conc2-c2ccccc2)cc1,0.1,0.05,0.005,,
COc1ccc(/C(=C/c2cccs2)[N+](=O)[O-])cc1,2,2,0.2,Toxic,Toxic
CCOC(=O)C1O[N+]([O-])=C(c2ccc(OC)cc2)C1c1cccc(OC)c1 (centres undefined),>4,>4,4,,
COc1ccc(/C(=C/c2cc(OC)c(OC)c(OC)c2)[N+](=O)[O-])cc1,>4,4,1,Toxic,Toxic
COc1ccc(-c2nocc2-c2ccc([N+](=O)[O-])cc2)cc1,>4,>4,>4,,
COc1cc(/C=C(/c2ccccc2)[N+](=O)[O-])c(OC)c2c1OCO2,1,4,2,Toxic,Toxic
CCOC(=O)C1O[N+]([O-])=C(c2ccc(OC)cc2)C1c1cc(OC)cc(OC)c1 (centres undefined),>4,>4,>4,,
COc1cc(-c2conc2-c2ccccc2)c(OC)c2c1OCO2,>4,>4,2,,
COc1ccc(/C(=C/c2cnn(C)c2)[N+](=O)[O-])cc1,>4,>4,2,,
CCOC(=O)C1O[N+]([O-])=C(c2ccc(OC)cc2)C1c1ccc([N+](=O)[O-])cc1 (centres undefined),>4,>4,>4,,
COc1cc(-c2c(-c3ccccc3)noc2C(=O)O)c(OC)c2c1OCO2,>4,>4,>4,,
CCOC(=O)C1O[N+]([O-])=C(c2ccc(OC)cc2)C1c1ccc(Cl)cc1 (centres undefined),>4,>4,>4,,
COc1ccc(/C=C\c2cc(OC)c(OC)c(OC)c2)cc1O [COMBRETASTATIN A4],0.05,0.01,0.002,,
COc1ccc(-c2nocc2-c2cccs2)cc1,>4,>4,0.5,,
COc1ccc(-c2nocc2-c2cccc(OC)c2)cc1,>10,4,0.52,,
COc1ccc(/C=C(/c2ccccc2)[N+](=O)[O-])cc1,4,4,2,,
COc1ccc(-c2noc(C(=O)O)c2-c2cccc(OC)c2)cc1,>4,>4,>4,,
